According to ChEMBL document CHEMBL2086252, “Syntheses and evaluation of anticonvulsant activity of novel branched alkyl carbamates” (J Med Chem, 2012):
Activity calls are given as the source filed them. The rule behind the calls is not given here.

Tests used:
Mus musculus [1] = experiment: Anticonvulsant activity in albino CF1 mouse assessed as protection against subcutaneous metrazol-induced seizures at 30 mg/kg, ip after 0.5 hrs; type: functional, organism-based; set-up: dose 30 mg/kg
Method in brief: (§1)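 Mice dosed ip at 30, 100 or 300 mg/kg, then tested 0.5 h and 4 h after administration in the MES or scMet test. Protection was recorded as animals protected over animals tested. Neurotoxicity was recorded as motor impairment or sedation, as animals affected over animals tested.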

Mus musculus [2] = experiment: Anticonvulsant activity in albino CF1 mouse assessed as protection against subcutaneous metrazol-induced seizures at 100 mg/kg, ip after 0.5 hrs; type: functional, organism-based; set-up: dose 100 mg/kg; method in brief: as §1
Mus musculus [3] = experiment: Anticonvulsant activity in albino CF1 mouse assessed as protection against subcutaneous metrazol-induced seizures at 300 mg/kg, ip after 0.5 hrs; type: functional, organism-based; set-up: dose 300 mg/kg; method in brief: as §1
Mus musculus [4] = experiment: Anticonvulsant activity in albino CF1 mouse assessed as protection against subcutaneous metrazol-induced seizures at 30 mg/kg, ip after 4 hrs; type: functional, organism-based; set-up: dose 30 mg/kg; method in brief: as §1
Mus musculus [5] = experiment: Anticonvulsant activity in albino CF1 mouse assessed as protection against subcutaneous metrazol-induced seizures at 100 mg/kg, ip after 4 hrs; type: functional, organism-based; set-up: dose 100 mg/kg; method in brief: as §1
Mus musculus [6] = experiment: Anticonvulsant activity in albino CF1 mouse assessed as protection against subcutaneous metrazol-induced seizures at 300 mg/kg, ip after 4 hrs; type: functional, organism-based; set-up: dose 300 mg/kg; method in brief: as §1
Mus musculus [7] = experiment: Anticonvulsant activity in albino CF1 mouse assessed as protection against maximal electroshock-induced seizures at 30 mg/kg, ip after 0.5 hrs; type: functional, organism-based; set-up: dose 30 mg/kg; method in brief: as §1
Mus musculus [8] = experiment: Anticonvulsant activity in albino CF1 mouse assessed as protection against maximal electroshock-induced seizures at 300 mg/kg, ip after 0.5 hrs; type: functional, organism-based; set-up: dose 300 mg/kg; method in brief: as §1
Mus musculus [9] = experiment: Anticonvulsant activity in albino CF1 mouse assessed as protection against maximal electroshock-induced seizures at 30 mg/kg, ip after 4 hrs; type: functional, organism-based; set-up: dose 30 mg/kg; method in brief: as §1
Mus musculus [10] = experiment: Anticonvulsant activity in albino CF1 mouse assessed as protection against maximal electroshock-induced seizures at 100 mg/kg, ip after 4 hrs; type: functional, organism-based; set-up: dose 100 mg/kg; method in brief: as §1
Mus musculus [11] = experiment: Anticonvulsant activity in albino CF1 mouse assessed as protection against maximal electroshock-induced seizures at 300 mg/kg, ip after 4 hrs; type: functional, organism-based; set-up: dose 300 mg/kg; method in brief: as §1
Mus musculus [12] = experiment: Neurotoxicity in albino CF1 mouse assessed as minimal motor impairment at 30 mg/kg, ip after 0.5 hrs by rotarod test; type: toxicity, organism-based; set-up: dose 30 mg/kg, route intraperitoneal; details: in vivo; method in brief: as §1
Mus musculus [13] = experiment: Neurotoxicity in albino CF1 mouse assessed as minimal motor impairment at 100 mg/kg, ip after 0.5 hrs by rotarod test; type: toxicity, organism-based; set-up: dose 100 mg/kg, route intraperitoneal; details: in vivo; method in brief: as §1
Mus musculus [14] = experiment: Neurotoxicity in albino CF1 mouse assessed as minimal motor impairment at 300 mg/kg, ip after 0.5 hrs by rotarod test; type: toxicity, organism-based; set-up: dose 300 mg/kg, route intraperitoneal; details: in vivo; method in brief: as §1
Mus musculus [15] = experiment: Neurotoxicity in albino CF1 mouse assessed as minimal motor impairment at 30 mg/kg, ip after 4 hrs by rotarod test; type: toxicity, organism-based; set-up: dose 30 mg/kg, route intraperitoneal; details: in vivo; method in brief: as §1
Mus musculus [16] = experiment: Neurotoxicity in albino CF1 mouse assessed as minimal motor impairment at 100 mg/kg, ip after 4 hrs by rotarod test; type: toxicity, organism-based; set-up: dose 100 mg/kg, route intraperitoneal; details: in vivo; method in brief: as §1
Mus musculus [17] = experiment: Neurotoxicity in albino CF1 mouse assessed as minimal motor impairment at 300 mg/kg, ip after 4 hrs by rotarod test; type: toxicity, organism-based; set-up: dose 300 mg/kg, route intraperitoneal; details: in vivo; method in brief: as §1
Rattus norvegicus [18] = experiment: Anticonvulsant activity in Sprague-Dawley albino rat assessed as protection against maximal electroshock-induced seizures at 30 mg/kg, po after 1 hr; type: functional, organism-based; set-up: dose 30 mg/kg
Method in brief: (§2)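 Rats dosed orally. Anti-MES protection was scored as animals protected over animals tested at each time after dosing. Neurotoxicity was scored as motor impairment or sedation, as animals affected over animals tested.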

Rattus norvegicus [19] = experiment: Anticonvulsant activity in Sprague-Dawley albino rat assessed as protection against maximal electroshock-induced seizures at 30 mg/kg, po after 2 hrs; type: functional, organism-based; set-up: dose 30 mg/kg; method in brief: as §2
Rattus norvegicus [20] = experiment: Anticonvulsant activity in Sprague-Dawley albino rat assessed as protection against maximal electroshock-induced seizures at 30 mg/kg, po after 4 hrs; type: functional, organism-based; set-up: dose 30 mg/kg; method in brief: as §2
Rattus norvegicus [21] = experiment: Neurotoxicity in Sprague-Dawley albino rat assessed as minimal motor impairment at 30 mg/kg, po by rotarod test; type: toxicity, organism-based; set-up: dose 30 mg/kg, route oral; details: in vivo; method in brief: as §2
Rattus norvegicus [22] = experiment: Neurotoxicity in pilocarpine-induced status epilepticus Sprague-Dawley albino rat model assessed as minimal motor impairment at 100 mg/kg, ip after 0.25 hr by rotarod test; type: toxicity, organism-based; set-up: dose 100 mg/kg, route intraperitoneal; details: in vivo
Rattus norvegicus [23] = experiment: Neurotoxicity in pilocarpine-induced status epilepticus Sprague-Dawley albino rat model assessed as minimal motor impairment at 300 mg/kg, ip after 0.25 hr by rotarod test; type: toxicity, organism-based; set-up: dose 300 mg/kg, route intraperitoneal; details: in vivo
Method in brief: (§3)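 Rat pilocarpine status epilepticus model: test carbamate given at 0 or 30 min after the first observed Racine stage 3 motor seizure, which marks SE onset. Neurotoxicity was scored within the same model.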

Rattus norvegicus [24] = experiment: Neurotoxicity in pilocarpine-induced status epilepticus Sprague-Dawley albino rat model assessed as minimal motor impairment at 30 mg/kg, ip after 0.25 hr by rotarod test; type: toxicity, organism-based; set-up: dose 30 mg/kg, route intraperitoneal; details: in vivo; method in brief: as §3
Rattus norvegicus [25] = experiment: Neurotoxicity in pilocarpine-induced status epilepticus Sprague-Dawley albino rat model assessed as minimal motor impairment at 100 mg/kg, ip after 0.5 hrs by rotarod test; type: toxicity, organism-based; set-up: dose 100 mg/kg, route intraperitoneal; details: in vivo
Rattus norvegicus [26] = experiment: Neurotoxicity in pilocarpine-induced status epilepticus Sprague-Dawley albino rat model assessed as minimal motor impairment at 300 mg/kg, ip after 0.5 hrs by rotarod test; type: toxicity, organism-based; set-up: dose 300 mg/kg, route intraperitoneal; details: in vivo; method in brief: as §3
Rattus norvegicus [27] = experiment: Neurotoxicity in pilocarpine-induced status epilepticus Sprague-Dawley albino rat model assessed as minimal motor impairment at 30 mg/kg, ip after 0.5 hrs by rotarod test; type: toxicity, organism-based; set-up: dose 30 mg/kg, route intraperitoneal; details: in vivo; method in brief: as §3
Rattus norvegicus [28] = experiment: Neurotoxicity in pilocarpine-induced status epilepticus Sprague-Dawley albino rat model assessed as minimal motor impairment at 300 mg/kg, ip after 1 hr by rotarod test; type: toxicity, organism-based; set-up: dose 300 mg/kg, route intraperitoneal; details: in vivo; method in brief: as §3
Rattus norvegicus [29] = experiment: Neurotoxicity in pilocarpine-induced status epilepticus Sprague-Dawley albino rat model assessed as minimal motor impairment at 30 mg/kg, ip after 1 hr by rotarod test; type: toxicity, organism-based; set-up: dose 30 mg/kg, route intraperitoneal; details: in vivo; method in brief: as §3
Rattus norvegicus [30] = experiment: Neurotoxicity in pilocarpine-induced status epilepticus Sprague-Dawley albino rat model assessed as minimal motor impairment at 100 mg/kg, ip after 2 hrs by rotarod test; type: toxicity, organism-based; set-up: dose 100 mg/kg, route intraperitoneal; details: in vivo
Rattus norvegicus [31] = experiment: Neurotoxicity in pilocarpine-induced status epilepticus Sprague-Dawley albino rat model assessed as minimal motor impairment at 300 mg/kg, ip after 2 hrs by rotarod test; type: toxicity, organism-based; set-up: dose 300 mg/kg, route intraperitoneal; details: in vivo; method in brief: as §3
Rattus norvegicus [32] = experiment: Neurotoxicity in pilocarpine-induced status epilepticus Sprague-Dawley albino rat model assessed as minimal motor impairment at 30 mg/kg, ip after 2 hrs by rotarod test; type: toxicity, organism-based; set-up: dose 30 mg/kg, route intraperitoneal; details: in vivo; method in brief: as §3
Rattus norvegicus [33] = experiment: Neurotoxicity in pilocarpine-induced status epilepticus Sprague-Dawley albino rat model assessed as minimal motor impairment at 100 mg/kg, ip after 4 hrs by rotarod test; type: toxicity, organism-based; set-up: dose 100 mg/kg, route intraperitoneal; details: in vivo
Rattus norvegicus [34] = experiment: Neurotoxicity in pilocarpine-induced status epilepticus Sprague-Dawley albino rat model assessed as minimal motor impairment at 300 mg/kg, ip after 4 hrs by rotarod test; type: toxicity, organism-based; set-up: dose 300 mg/kg, route intraperitoneal; details: in vivo; method in brief: as §3
Rattus norvegicus [35] = experiment: Neurotoxicity in pilocarpine-induced status epilepticus Sprague-Dawley albino rat model assessed as minimal motor impairment at 30 mg/kg, ip after 4 hrs by rotarod test; type: toxicity, organism-based; set-up: dose 30 mg/kg, route intraperitoneal; details: in vivo; method in brief: as §3
Rattus norvegicus [36] = experiment: Anticonvulsant activity in Sprague-Dawley albino rat assessed as protection against maximal electroshock-induced seizures at 30 mg/kg, po after 15 mins; type: functional, organism-based; set-up: dose 30 mg/kg; method in brief: as §2
Rattus norvegicus [37] = experiment: Anticonvulsant activity in Sprague-Dawley albino rat assessed as protection against maximal electroshock-induced seizures at 30 mg/kg, po after 30 mins; type: functional, organism-based; set-up: dose 30 mg/kg; method in brief: as §2

CC(COC(N)=O)CC(C)(C)C (racemic)
Activity (Mus musculus [1]): inactive | Activity (Mus musculus [2]): inactive | Activity (Mus musculus [3]): Active | Activity (Mus musculus [4]): inactive | Activity (Mus musculus [5]): inactive | Activity (Mus musculus [6]): inactive | Activity (Mus musculus [7]): inactive | Activity (Mus musculus [8]): Active | Activity (Mus musculus [9]): inactive | Activity (Mus musculus [10]): inactive | Activity (Mus musculus [11]): Active | Activity (Mus musculus [12]): Non-toxic | Activity (Mus musculus [13]): Non-toxic | Activity (Mus musculus [14]): Toxic | Activity (Mus musculus [15]): Non-toxic | Activity (Mus musculus [16]): Non-toxic | Activity (Mus musculus [17]): Non-toxic | Activity (Rattus norvegicus [18]): inactive | Activity (Rattus norvegicus [19]): inactive | Activity (Rattus norvegicus [20]): inactive | Activity (Rattus norvegicus [21]): Non-toxic | Activity (Rattus norvegicus [22]): Toxic | Activity (Rattus norvegicus [23]): Toxic | Activity (Rattus norvegicus [24]): Non-toxic | Activity (Rattus norvegicus [25]): Toxic | Activity (Rattus norvegicus [26]): Toxic | Activity (Rattus norvegicus [27]): Non-toxic | Activity (Rattus norvegicus [28]): Toxic | Activity (Rattus norvegicus [29]): Non-toxic | Activity (Rattus norvegicus [30]): Non-toxic | Activity (Rattus norvegicus [31]): Toxic | Activity (Rattus norvegicus [32]): Non-toxic | Activity (Rattus norvegicus [33]): Non-toxic | Activity (Rattus norvegicus [34]): Non-toxic | Activity (Rattus norvegicus [35]): Non-toxic

CCCC(COC(N)=O)C(C)CC (racemic)
Activity (Mus musculus [1]): inactive | Activity (Mus musculus [2]): inactive | Activity (Mus musculus [3]): Active | Activity (Mus musculus [4]): inactive | Activity (Mus musculus [5]): inactive | Activity (Mus musculus [6]): inactive | Activity (Mus musculus [7]): inactive | Activity (Mus musculus [8]): Active | Activity (Mus musculus [9]): inactive | Activity (Mus musculus [10]): inactive | Activity (Mus musculus [11]): Active | Activity (Mus musculus [12]): Non-toxic | Activity (Mus musculus [15]): Non-toxic | Activity (Mus musculus [16]): Non-toxic | Activity (Mus musculus [17]): Non-toxic | Activity (Rattus norvegicus [36]): inactive | Activity (Rattus norvegicus [37]): inactive | Activity (Rattus norvegicus [18]): inactive | Activity (Rattus norvegicus [19]): inactive | Activity (Rattus norvegicus [20]): inactive | Activity (Rattus norvegicus [21]): Non-toxic | Activity (Rattus norvegicus [22]): Toxic | Activity (Rattus norvegicus [23]): Non-toxic | Activity (Rattus norvegicus [24]): Toxic | Activity (Rattus norvegicus [25]): Toxic | Activity (Rattus norvegicus [26]): Non-toxic | Activity (Rattus norvegicus [27]): Toxic | Activity (Rattus norvegicus [28]): Non-toxic | Activity (Rattus norvegicus [29]): Toxic | Activity (Rattus norvegicus [30]): Non-toxic | Activity (Rattus norvegicus [31]): Non-toxic | Activity (Rattus norvegicus [32]): Toxic | Activity (Rattus norvegicus [33]): Non-toxic | Activity (Rattus norvegicus [34]): Non-toxic | Activity (Rattus norvegicus [35]): Toxic
